Results of several laboratories.
Compare with care: the assays were run in different laboratories.
Target: 3-phosphoinositide-dependent protein kinase 1 (PDPK1, Homo sapiens, UniProt O15530)
Sequence (O15530 1-556, as in one of the studies): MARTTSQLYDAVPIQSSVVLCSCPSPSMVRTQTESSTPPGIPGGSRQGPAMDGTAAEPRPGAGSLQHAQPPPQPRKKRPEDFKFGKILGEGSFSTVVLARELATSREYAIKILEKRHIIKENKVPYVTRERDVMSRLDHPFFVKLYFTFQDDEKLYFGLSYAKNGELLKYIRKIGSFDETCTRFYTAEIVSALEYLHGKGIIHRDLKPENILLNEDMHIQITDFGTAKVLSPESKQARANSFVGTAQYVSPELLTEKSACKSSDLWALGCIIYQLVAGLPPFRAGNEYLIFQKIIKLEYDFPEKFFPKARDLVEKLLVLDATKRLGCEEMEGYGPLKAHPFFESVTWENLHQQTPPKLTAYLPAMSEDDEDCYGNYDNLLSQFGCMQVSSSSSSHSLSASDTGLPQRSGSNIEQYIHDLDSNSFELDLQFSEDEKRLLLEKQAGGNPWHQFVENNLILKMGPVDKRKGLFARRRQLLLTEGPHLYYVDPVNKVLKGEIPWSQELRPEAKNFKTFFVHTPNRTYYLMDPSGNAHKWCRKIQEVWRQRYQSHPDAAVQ

| Structure (SMILES) | observed | mode | technique | concentration | quantity | result |
| --- | --- | --- | --- | --- | --- | --- |
| Cn1cncc1[C@@](O)(COc1ccc(C#N)cc1-c1ccc(OC(F)(F)F)cc1)c1ccc(C#N)cc1 | cell-free assay |  | competition with immobilised ligand | 1 µM | remaining binding | 96% |
| Cn1cc(-c2cc(F)cc(N3CCn4c(cc5c4CCCC5)C3=O)c2CO)cc(Nc2ccc(N3CCN(C4COC4)CC3)cn2)c1=O | enzyme activity | inhibitor |  | 0.1 µM | inhibition | 1% |
| COc1ncccc1-c1cnn2ccc(N3CCN(C(=O)OC(C)C)CC3)nc12 | binding |  | competition with immobilised ligand | 1 µM | remaining binding | 82% |
| Cc1nn(C)cc1-c1nc2c(N3CCN(Cc4ccc(Cl)cc4)CC3)c(Cl)cnc2[nH]1 | binding |  | competition with immobilised ligand | 1 µM | remaining binding | 100% |
| C#Cc1n[nH]c2c(-c3cn([C@@H](C)c4ccccn4)c(=O)[nH]c3=O)cc(F)cc12 | enzyme activity | inhibitor |  | 0.1 µM | inhibition | 4.7% |
| O=c1[nH]c2ccccc2n1C1CCN(Cc2ccc(-c3[nH]c4cc5ncnc5cc4nc3-c3ccccc3)cc2)CC1 | cell-free assay |  |  | 0.5 µM | remaining signal | 107% |
| C#Cc1n[nH]c2c(-c3cn([C@@H](C)c4ccccc4)c(=O)[nH]c3=O)cc(F)cc12 | enzyme activity | inhibitor |  | 0.1 µM | inhibition | 4% |
| Nc1ncc(-c2nc(N3CCOCC3)nc(N3CCOCC3)n2)c(C(F)F)n1 | binding |  | competition with immobilised ligand | 10 µM | remaining binding | 83% |
| CC(C)(C)c1cc(C=C(C#N)C#N)cc(Br)c1O | enzyme activity | inhibitor |  | 0.5 µM | remaining activity | 102% |
